Results from ChEMBL document CHEMBL2346602, “A potent bivalent Smac mimetic (SM-1200) achieving rapid, complete, and durable tumor regression in mice” (J Med Chem, 2013).
The source made the active and inactive calls. The rule behind the calls is not given here.

Key:
[1] = system: MDA-MB-231; test: Antitumor activity against human MDA-MB-231 cells xenografted in nude immunodeficient mouse assessed as tumor regression at 7.5 mg/kg, iv administered every week for 4 weeks measured over 76 days; assay type: functional, organism-based; parameters: dose 7.5 mg/kg
Outline: (§1)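 5 × 10⁶ MDA-MB-231 cells in 50% Matrigel injected subcutaneously, one tumor per mouse. Dosing began on day 28, at mean tumor volume 100 mm³. Tumor volume and body weight were tracked. Groups were compared by t test.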

[2] = system: MDA-MB-231; test: Antitumor activity against human MDA-MB-231 cells xenografted in nude immunodeficient mouse assessed as tumor growth inhibition at 7.5 mg/kg, iv administered every week for 4 weeks measured over 76 days; assay type: functional, organism-based; parameters: dose 7.5 mg/kg; outline: as §1
[3] = Elimination half life in Sprague-Dawley rat at […], iv; assay type: ADME, organism-based; parameters: dose 2.5 mg/kg, route intravenous; settings: in vivo, read-out: beta t1/2 (converted)
[4] = system: MDA-MB-231; test: Induction of apoptosis in human MDA-MB-231 cells assessed as caspase-8 cleavage after 24 hrs by Western blot analysis; assay type: functional, cell-based
Outline: (§2)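 MDA-MB-231 cells were treated 24 h with graded concentrations. Lysates were made in Tris/NaCl/EDTA/SDS/NP-40 buffer with PMSF and protease inhibitors on ice, then run on 4−20% SDS-PAGE and blotted to PVDF. Blots were probed for cIAP1, cleaved PARP, and caspase-8, -9 and -3 (full-length and cleaved), with HRP chemiluminescent detection.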

[5] = system: MDA-MB-231; test: Antitumor activity against human MDA-MB-231 cells xenografted in nude immunodeficient mouse assessed as tumor regression at 3 mg/kg/week, iv after 4 weeks relative to vehicle-treated control; assay type: functional; outline: as §1
[6] = system: MDA-MB-231; test: Induction of apoptosis in human MDA-MB-231 cells xenografted in SCID mouse assessed as cIAP1 degradation at 5 mg/kg, after 2 to 24 hrs by Western blot analysis; assay type: functional, organism-based; parameters: dose 5 mg/kg
Outline: (§3)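 SCID mice carried subcutaneous dorsal MDA-MB-231 xenografts (5 × 10⁶ cells with Matrigel). At about 100 mm³, mice got a single iv dose of 5 mg/kg or vehicle. They were sacrificed at set time points, and tumor lysates were Western blotted for cIAP1, XIAP, caspase-3, PARP and cleaved PARP.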

[7] = system: MDA-MB-231; test: Induction of apoptosis in human MDA-MB-231 cells xenografted in SCID mouse assessed as caspase 3 cleavage at 5 mg/kg, iv measured at 4 hrs by Western blot analysis; assay type: functional, organism-based; parameters: dose 5 mg/kg; outline: as §3
[8] = system: MDA-MB-231; test: Antitumor activity against human MDA-MB-231 cells xenografted in nude immunodeficient mouse assessed as tumor regression at 10 mg/kg/week, iv after 4 weeks relative to vehicle-treated control; assay type: functional; outline: as §1
[9] = system: MDA-MB-231; test: Induction of apoptosis in human MDA-MB-231 cells xenografted in SCID mouse assessed as decrease in XIAP level at 5 mg/kg, iv after 8 to 24 hrs by Western blot analysis; assay type: functional, organism-based; parameters: dose 5 mg/kg; outline: as §3
[10] = AUC in Sprague-Dawley rat at […], iv; assay type: ADME, organism-based; parameters: dose 2.5 mg/kg, route intravenous; settings: plasma
[11] = system: MDA-MB-231; test: Antitumor activity against human MDA-MB-231 cells xenografted in nude immunodeficient mouse assessed as tumor regression at 3 mg/kg/week, iv after 1 week relative to vehicle-treated control; assay type: functional; outline: as §1
[12] = system: MDA-MB-231; test: Induction of apoptosis in human MDA-MB-231 cells assessed as apoptotic cells at 10 nM after 24 hrs by trypan blue assay relative to control; assay type: functional
Outline: (§4)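 MDA-MB-231 cells were exposed to graded compound concentrations for 24 h and viability scored by trypan blue exclusion. Blue or morphologically unhealthy cells counted as dead. At least 100 cells per treatment were scored, in triplicate.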

[13] = system: MDA-MB-231; test: Induction of apoptosis in human MDA-MB-231 cells xenografted in SCID mouse assessed as PARP cleavage at 5 mg/kg, iv after 4 to 24 hrs by Western blot analysis; assay type: functional, organism-based; parameters: dose 5 mg/kg; outline: as §3
[14] = system: Mus musculus; test: Toxicity in nude immunodeficient mouse xenografted with human MDA-MB-231 cells assessed as body weight change at 3 to 10 mg/kg, iv administered every week for 4 weeks measured over 76 days; assay type: organism-based; parameters: dose 3-10 mg/kg, route intravenous; settings: in vivo, 1824 h; outline: as §1
[15] = system: MDA-MB-231; test: Induction of apoptosis in human MDA-MB-231 cells assessed as PARP cleavage after 24 hrs by Western blot analysis; assay type: functional, cell-based; outline: as §2
[16] = system: MDA-MB-231; test: Induction of apoptosis in human MDA-MB-231 cells assessed as cIAP1 degradation at 1 nM after 24 hrs by Western blot analysis; assay type: functional, cell-based; outline: as §2
[17] = system: MDA-MB-231; test: Induction of apoptosis in human MDA-MB-231 cells assessed as caspase-3 cleavage after 24 hrs by Western blot analysis; assay type: functional, cell-based; outline: as §2
[18] = system: MDA-MB-231; test: Antitumor activity against human MDA-MB-231 cells xenografted in nude immunodeficient mouse assessed as tumor regression at 10 mg/kg/week, iv after 1 week relative to vehicle-treated control; assay type: functional; outline: as §1
[19] = system: Rattus norvegicus; test: Apparent volume of distribution during terminal phase in Sprague-Dawley rat at […], iv; assay type: ADME, organism-based; parameters: dose 2.5 mg/kg, route intravenous; settings: in vivo
[20] = system: MDA-MB-231; test: Induction of apoptosis in human MDA-MB-231 cells assessed as apoptotic cells after 24 hrs by trypan blue assay; assay type: functional, cell-based; outline: as §4
[21] = AUC in Sprague-Dawley rat at 1 mg/kg, iv; assay type: ADME, organism-based; parameters: dose 1 mg/kg, route intravenous; settings: plasma
[22] = system: MDA-MB-231; test: Induction of apoptosis in human MDA-MB-231 cells assessed as cIAP1 degradation at 0.3 nM after 24 hrs by Western blot analysis; assay type: functional, cell-based; outline: as §2
[23] = system: Rattus norvegicus; test: Apparent volume of distribution during terminal phase in Sprague-Dawley rat at 1 mg/kg, iv; assay type: ADME, organism-based; parameters: dose 1 mg/kg, route intravenous; settings: in vivo
[24] = Elimination half life in Sprague-Dawley rat at 1 mg/kg, iv; assay type: ADME, organism-based; parameters: dose 1 mg/kg, route intravenous; settings: in vivo, read-out: beta t1/2 (converted)

In the case of `CC(=O)O[C@@]12CO[C@@H]1C[C@H](O)[C@@]1(C)C(=O)[C@H](O)C3=C(C)[C@@H](OC(=O)[C@H](O)[C@@H](NC(=O)OC(C)(C)C)c4ccccc4)C[C@@](O)([C@@H](OC(=O)c4ccccc4)[C@H]21)C3(C)C`, the Activity [1] is reported as “inactive” and the TGI [2] is reported as “Active”.
In the case of `CN[C@@H](C)C(=O)N[C@H]1CN(C(=O)Nc2ccc(NC(=O)N3CC[C@H]4CC[C@@H](C(=O)NC(c5ccccc5)c5ccccc5)N4C(=O)[C@@H](NC(=O)[C@H](C)NC)C3)cc2)CC[C@H]2CC[C@@H](C(=O)NC(c3ccccc3)c3ccccc3)N2C1=O`, the half-life [3] is reported as 294 min, the Activity [4] is reported as “Dose-dependent effect” and the Activity [5] is reported as 93%. The Activity [6] was “Active”, the Activity [7] was “Active” and the Activity [8] was 99%. The Activity [9] was “Active”, the AUC [10] was 3770 ng·h/mL and the Activity [11] was 55%. For the same molecule, the Activity [12] was over 75%, the Activity [13] was “Active” and the Activity [14] was “Non-toxic”. For the same molecule, the Activity [15] was “Dose-dependent effect”, the Activity [16] was “Active” and the Activity [17] was “Dose-dependent effect”. For the same molecule, the Activity [18] was 88%, the Vz/F [19] was 0.5 L/kg and the Activity [20] was “Dose-dependent effect”.
In the case of `CN[C@@H](C)C(=O)N[C@H]1CCCC[C@H]2CC[C@@H](C(=O)N[C@@H](c3ccccc3)c3cn(CCCCc4ccc(CCCCn5cc([C@@H](NC(=O)[C@@H]6CC[C@@H]7CCCC[C@H](NC(=O)[C@H](C)NC)C(=O)N76)c6ccccc6)nn5)cc4)nn3)N2C1=O`, the Activity [4] is reported as “Dose-dependent effect”, the AUC [21] is reported as 221 ng·h/mL and the Activity [22] is reported as “Active”. For the same molecule, the Vz/F [23] was 1 L/kg, the Activity [12] was over 75% and the half-life [24] was 8.4 min. For the same molecule, the Activity [15] was “Dose-dependent effect”, the Activity [17] was “Dose-dependent effect” and the Activity [20] was “Dose-dependent effect”.
